TRPC4 act = opens the mouse TRPC4 cation channel. B-score at 10 µM. HEK293 TRPC4beta/mu-opioid, Fluo4 calcium fluorescence; hits give high values. actives 0.49% (n = 310,000). Q9QUQ5;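 active = B-score above 5 SD of library B-scores, and initial fluorescence ratio not above library mean plus 5 SD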;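 note: positive B-score marks a calcium rise read as TRPC4 activation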
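Assay system: HEK293 stable line with TRPC4beta plus mu-opioid receptor; schedule: 45 min room-temperature Fluo4 loading, 110 s read; technique: kinetic Fluo4 calcium fluorescence; evaluation: integrated baseline-normalised fluorescence ratio, converted to per-well B score; controls: buffer (low) and maximal DAMGO (high)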
TRPC6 activator = activates the mouse TRPC6 cation channel | Q61143 | HEK293-TRPC6 membrane potential dye fluorescence; hits give high values | B-score at 10 µM | actives 0.13% (n = 310,000) | AID 2550;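 active = B-score of the integrated fluorescence ratio above library mean plus 3 SD, and starting fluorescence ratio within library mean plus 5 SD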;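 note: higher score means more depolarization so channel activation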
TRPC6 inh = blocks the mouse TRPC6 cation channel | Q61143 | HEK293-TRPC6, membrane potential dye, ACh-evoked depolarization; hits give low values | B-score at 10 µM | actives 1.1% (n = 310,000) | AID 2553;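 active = B-score under library mean minus 3 SD, initial fluorescence not abnormally high, positive integrated signal ratio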;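 note: B-score derived from integrated fluorescence ratio over the kinetic read; more negative B-score means stronger inhibition of depolarization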
TRPC4 block = inhibitors of mouse TRPC4 channel | B-score at 10 µM | Q9QUQ5 | actives 0.39% (n = 300,000) | HEK293 TRPC4beta/mu-opioid, DAMGO-evoked Fluo4 calcium flux; hits give low values;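 active = B-score over 3 SD under the library average, no early fluorescence shift, positive overall ratio signal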
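material = TRPC4beta/mu-opioid receptor HEK293 cell line | probe or stimulus = sequential submaximal and maximal DAMGO stimulation | compound dosing = one concentration per compound | measured by = Fluo4 Ca2+ flux fluorescence | evaluation = integrated fluorescence ratio relative to baseline, converted to per-well B score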
TRPC4 PAM = allosteric potentiators of mouse TRPC4 channel; Q9QUQ5; HEK293 TRPC4beta/mu-opioid, DAMGO EC20, Fluo-4 Ca2+ flux; hits give high values; B-score at 10 µM; actives 0.42% (n = 310,000);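 active = B-score of calcium response area above 5 SD of library B-scores, with initial fluorescence ratio within 5 SD of library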;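 note: B-score of integrated fluorescence ratio over time as area under calcium response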
The depositor's hits bear a star; i = inactive; . = no result given. Only some compounds are listed: those with a hit (about 2.3% of all), similar ones and a draw of the others.

SMILES	TRPC4 act	TRPC6 activator	TRPC6 inh	TRPC4 block	TRPC4 PAM
Cn1c(=O)c2sccc2n2c(CCCC(=O)NC3CCN(Cc4ccccc4)CC3)nnc12	i	i	i	i	14*
CN1CCN(c2cc3c(c4c2[nH]c2ccccc24)C(=O)CC(C)(C)C3)CC1	79*	i	i	i	i
COc1ccc(CNC(=O)CN(Cc2ccccc2)C(=O)CCC(=O)Nc2ccccn2)cc1	i	i	i	i	i
CN(CCCNC(=O)c1ccc(/C=N/O)nc1)CCCN(C)Cc1ccccc1	i	i	i	i	13*
CC(OC(=O)c1ccc2c(c1)S(=O)(=O)c1ccccc1C2=O)C(N)=O (stereo unspecified)	i	i	i	i	i
Cc1cc(C)c(S(=O)(=O)NC2CC(C)(C)NC(C)(C)C2)cc1Br	i	i	i	i	i
CN(C)c1nc(Nc2ccccc2)nc(N(C)C)n1	i	i	i	i	i
COc1ccc(/C=C\c2cc(OC)c(OC)cc2CC[N+](C)(C)C)cc1OC	i	i	-7.71*	i	i
C=CSc1sc(Cl)c(N2CCOCC2)c1[N+](=O)[O-]	i	i	i	i	i
O=C(CSCc1cccc(Cl)c1)OCc1nc2ccsc2c(=O)[nH]1	i	i	i	i	i
CC(=O)Nc1ccc(S(=O)(=O)n2cnc(C)c2)cc1	i	i	i	i	i
O=c1c2ccccc2nnn1CSc1nnc(-c2cccnc2)n1-c1ccccc1F	i	i	i	i	i
CCc1ccc(/C=C2/SC(=S)N(CCCC(=O)Nc3ccccc3C(=O)O)C2=O)cc1	i	i	i	-6*	i
C=CCn1c(SCCN2CCOCC2)nc2c1c(=O)[nH]c(=O)n2C	i	i	i	i	23*
COc1ccc(C(=O)NNC(=S)NC(=O)c2ccc(OC)cc2)cc1	78*	i	i	i	i
CCOC(=O)c1cnc(-n2nc(C)cc2C)nc1NC1CCCCC1	i	i	i	i	18*
CCOC(=O)c1c(C)n(C)c2ccc(OCC(O)CN3CCN(C)CC3)cc12 (stereo unspecified)	i	i	i	i	i
CCCCCCCn1c2c(c(=N)c3c1CCC3)CCCC2	i	i	-6.04*	i	i
Fc1ccc(C(c2nnnn2Cc2cccs2)N2CCN(C3CCCCC3)CC2)cc1 (stereo unspecified)	138*	i	i	i	i
O=C(NCCO)C(=O)NCC1CCCN1S(=O)(=O)c1cccs1 (stereo unspecified)	i	i	i	i	i
COc1ccc(-c2nc(CS(=O)CC(=O)NCCCN3CC(C)CC(C)C3)c(C)o2)cc1OC (stereo unspecified)	104*	i	i	i	i
Cc1noc(/C=C/c2cccs2)c1S(=O)(=O)N1CCC(C(=O)NCCCN2CCCC(C)C2)CC1 (stereo unspecified)	i	i	i	i	10*
CCOc1ccc(Nc2nc(N)c3ccccc3n2)cc1	i	i	i	i	i
Cn1c(C(=O)NCCN2CCOCC2)cc2c(=O)n3ccccc3nc21	i	i	i	i	i
Fc1ccc(N2CCN(c3cnc4ccccc4n3)CC2)cc1	i	i	i	i	i
SMILES	TRPC4 act	TRPC6 activator	TRPC6 inh	TRPC4 block	TRPC4 PAM
CC(=O)n1cc([C@@H]2C=C(C(=O)NCc3ccccc3)O[C@H](OCc3ccc(CO)cc3)C2)c2ccccc21	i	i	i	i	15*
O=C(Nc1nc2c(s1)CN(Cc1ccccc1)CC2)c1c(F)cccc1F	i	i	i	i	17*
Cc1nn(C)cc1S(=O)(=O)N1CCN(c2ccccc2F)CC1	i	i	i	i	i
Cc1ccc(NC(=O)CN2CCc3ccccc3C2)cc1S(=O)(=O)N1CCOCC1	70*	i	i	-9*	i
COc1ccccc1C(=O)NNC(=S)NC(=O)c1cccs1	137*	i	i	i	i
COC(=O)[C@@]1(Cc2ccc(F)cc2)[C@H]2c3cc(C(=O)N4CCCC4)n(CCCNc4ncc(C(F)(F)F)cc4Cl)c3C[C@H]2CN1C(=O)c1ccccc1	i	i	i	i	i
N=c1c(C(=O)NC2CCCCC2)cc2c(=O)n3ccccc3nc2n1CCc1ccccc1	i	i	-4.99*	i	i
CCOc1ccccc1NC(=O)C1(S(=O)(=O)c2ccc(Cl)cc2)CC1	i	i	i	i	i
Cc1cccn2c(=O)c3cc(S(=O)(=O)c4ccc(F)cc4)c(=N)n(Cc4ccco4)c3nc12	i	i	i	i	i
CCOCCCn1c(=N)c(C(=O)NCc2ccc3c(c2)OCO3)cc2c(=O)n3ccccc3nc21	i	i	-5.87*	i	i
Cc1[nH]c2ccc(Br)cc2c(=O)c1CN1CCOCC1	i	i	i	i	12*
C/C(=N\OCC(=O)OCC(=O)NCc1ccccc1)c1ccc2c(c1)OCO2	i	i	i	i	i
Cc1ccc(SC[C@H](Cc2ccccc2)N2CCN(C)CCC2=O)cc1	81*	i	i	.	i
CCOP(=O)(c1ccccc1)c1nc(-c2ccccc2Cl)oc1N1CCCCC1 (stereo unspecified)	i	i	i	i	17*
COc1ccc(NC(=S)N(CCCN2CCN(C)CC2)Cc2cccs2)cc1	i	i	i	i	i
Cc1nn(C(C)C(=O)N2CCN(c3ccccn3)CC2)c(=O)c2cc3occc3n12 (stereo unspecified)	i	i	i	i	i
O=C(NCCCN1CCCC1=O)c1ccc(CNS(=O)(=O)c2ccc(F)cc2)cc1	i	i	i	i	37*
CCOc1ccc(/C=C2\SC(=S)N(CCC(=O)N(CCO)c3ccccc3)C2=O)cc1	i	i	i	i	12*
CN(C)c1ccc([N+](=O)[O-])cc1C(=O)NCC(c1ccco1)N(C)C (stereo unspecified)	i	i	i	-5*	i
CCc1ccccc1-n1ncc(C(=O)Nc2ccccc2OC)c1C	i	i	i	i	i

Compound activity from PubChem BioAssay.
